Columns and labels:
[1] = biological target: T1, Glucagon receptor (Homo sapiens, UniProt P47871); experiment: Displacement of [125I]porcine glucagon from human recombinant glucagon receptor expressed in BHK cells by scintillation proximity assay; type: cell-based
[2] = species: Homo sapiens; experiment: Selectivity for human recombinant glucagon receptor over human GLP1R
[3] = species: Homo sapiens; experiment: Selectivity ratio of IC50 for human recombinant glucagon receptor to IC50 for human recombinant GIPR
Outline: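 Competition binding of compounds to recombinant human glucagon and GIP receptors on BHK cell membranes, run in parallel as a scintillation proximity assay and, for selected compounds, as a membrane filtration assay.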

[4] = biological target: T2, Gastric inhibitory polypeptide receptor (Homo sapiens, UniProt P48546); experiment: Displacement of [125I]porcine GIP from human recombinant GIPR receptor expressed in BHK cells by scintillation proximity assay; type: cell-based
T2 sequence (P48546 whole entry): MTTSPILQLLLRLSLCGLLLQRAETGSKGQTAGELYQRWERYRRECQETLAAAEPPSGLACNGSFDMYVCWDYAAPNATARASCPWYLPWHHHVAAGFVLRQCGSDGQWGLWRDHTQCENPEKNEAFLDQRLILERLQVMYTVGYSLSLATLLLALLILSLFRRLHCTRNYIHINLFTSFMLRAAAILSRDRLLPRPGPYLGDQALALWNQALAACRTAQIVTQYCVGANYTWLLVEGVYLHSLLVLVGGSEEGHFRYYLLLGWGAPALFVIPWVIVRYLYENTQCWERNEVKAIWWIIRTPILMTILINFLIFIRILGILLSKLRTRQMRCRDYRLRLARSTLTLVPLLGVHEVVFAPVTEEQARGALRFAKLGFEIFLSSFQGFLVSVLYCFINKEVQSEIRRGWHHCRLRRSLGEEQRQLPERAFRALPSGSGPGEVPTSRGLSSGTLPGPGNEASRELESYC

[5] = Clearance in fasted Sprague-Dawley rat at 1.9 mg/kg, iv and 3.7 mg/kg, po by HTLC-MS/MS analysis; type: ADME, organism-based; conditions: in vivo
Outline: (§1)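 Rats were dosed intravenously and perorally in separate arms, and plasma concentration-time profiles were obtained. Half-life was taken from the iv arm. Clearance, oral bioavailability, Cmax and Tmax were derived from the profiles.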

[6] = Cmax in fasted Sprague-Dawley rat at 1.9 mg/kg, iv and 3.7 mg/kg, po by HTLC-MS/MS analysis; type: ADME, organism-based; conditions: in vivo; outline: as §1
[7] = Tmax in fasted Sprague-Dawley rat at 1.9 mg/kg, iv and 3.7 mg/kg, po by HTLC-MS/MS analysis; type: ADME, organism-based; conditions: in vivo
Outline: (§2)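 Plasma concentration–time profiles were recorded after separate intravenous and peroral dosing at the per-compound doses listed. T_max is reported in min alongside C_max (ng/mL), intravenous half-life and clearance ((mL/min)/kg).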

[8] = Half life in fasted Sprague-Dawley rat plasma at 1.9 mg/kg, iv by HTLC-MS/MS analysis; type: ADME, organism-based; design: dose 1.9 mg/kg, route intravenous; outline: as §1
[9] = Oral bioavailability in fasted Sprague-Dawley rat at 3.7 mg/kg by HTLC-MS/MS analysis; type: ADME, organism-based; conditions: in vivo
Outline: (§3)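 Separate intravenous and peroral dosing arms per compound, with plasma concentration followed against time. Oral bioavailability (F_po) is reported per compound together with the intravenous half-life and clearance. The dose used for each arm is listed per compound.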

[10] = Cmax in fasted Sprague-Dawley rat at 1.66mg/kg, iv and 3 mg/kg, po; type: ADME, organism-based; design: dose 3 mg/kg, route oral; conditions: in vivo; outline: as §1
[11] = Oral bioavailability in fasted Sprague-Dawley rat at 3 mg/kg by HTLC-MS/MS analysis; type: ADME, organism-based; conditions: in vivo; outline: as §3
[12] = Tmax in fasted Sprague-Dawley rat at 1.6mg/kg, iv and 3 mg/kg, po; type: ADME, organism-based; design: dose 3 mg/kg, route oral; conditions: in vivo; outline: as §2
[13] = Half life in fasted Sprague-Dawley rat plasma at 1.66 mg/kg, iv by HTLC-MS/MS analysis; type: ADME, organism-based; design: dose 1.66 mg/kg, route intravenous; outline: as §1
[14] = Clearance in fasted Sprague-Dawley rat at 1.66 mg/kg, iv and 3 mg/kg, po; type: ADME, organism-based; conditions: in vivo; outline: as §1
[15] = biological target: T1, Glucagon receptor; experiment: Binding affinity to human recombinant glucagon receptor expressed in BHK cells by membrane filter assay; type: cell-based
[16] = biological target: T2, Gastric inhibitory polypeptide receptor; experiment: Binding affinity to human recombinant GIPR expressed in BHK cells by membrane filter assay; type: cell-based
[17] = Half life in fasted Sprague-Dawley rat plasma at 1.6 mg/kg, iv by HTLC-MS/MS analysis; type: ADME, organism-based; design: dose 1.6 mg/kg, route intravenous; outline: as §1
[18] = Clearance in fasted Sprague-Dawley rat at 1.6 mg/kg, iv and 3.15 mg/kg, po by HTLC-MS/MS analysis; type: ADME, organism-based; conditions: in vivo; outline: as §1
[19] = Tmax in fasted Sprague-Dawley rat at 1.6 mg/kg, iv and 3.15 mg/kg, po by HTLC-MS/MS analysis; type: ADME, organism-based; conditions: in vivo; outline: as §2
[20] = Oral bioavailability in fasted Sprague-Dawley rat at 3.15 mg/kg by HTLC-MS/MS analysis; type: ADME, organism-based; conditions: in vivo; outline: as §3
[21] = Cmax in fasted Sprague-Dawley rat at 1.6 mg/kg, iv and 3.15 mg/kg, po by HTLC-MS/MS analysis; type: ADME, organism-based; conditions: in vivo; outline: as §1

T1 sequence (P47871 whole entry): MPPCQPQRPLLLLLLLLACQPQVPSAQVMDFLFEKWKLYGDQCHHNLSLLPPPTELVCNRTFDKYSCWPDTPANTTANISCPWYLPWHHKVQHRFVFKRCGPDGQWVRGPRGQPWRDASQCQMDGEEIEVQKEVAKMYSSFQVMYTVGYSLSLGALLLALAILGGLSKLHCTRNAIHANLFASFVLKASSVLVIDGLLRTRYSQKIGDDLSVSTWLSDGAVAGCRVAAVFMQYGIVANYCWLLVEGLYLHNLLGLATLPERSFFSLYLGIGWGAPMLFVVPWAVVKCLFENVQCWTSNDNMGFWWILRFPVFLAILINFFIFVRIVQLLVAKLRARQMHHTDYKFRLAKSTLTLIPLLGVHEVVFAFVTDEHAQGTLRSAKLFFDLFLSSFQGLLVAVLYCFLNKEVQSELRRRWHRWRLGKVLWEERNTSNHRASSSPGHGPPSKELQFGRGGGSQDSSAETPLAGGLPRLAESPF

Row | IC50 [1] [µM] | fold change (FC) [2] | fold change (FC) [3] | IC50 [4] [µM] | SMILES | also measured
1 | 0.225 | > 50 | 5 | > 1 | O=C(NC[C@@H](O)C(=O)O)c1ccc(CN(c2ccc3c(c2)CCC3)c2nc(-c3ccc(OC(F)(F)F)cc3)cs2)cc1 | 
2 | 0.036 | > 50 | 5 | 0.207 | O=C(O)CCNC(=O)c1ccc(CN(c2ccc(C3=CCCCC3)cc2)c2nc(-c3ccc(OC(F)(F)F)cc3)cs2)cc1 | clearance [5]: 2.04 L/h/kg; Cmax [6]: 0.047 µg/mL; Tmax [7]: 1.5 h; half-life [8]: 0.717 h; bioavailability [9]: 3%
3 | 0.13 | > 50 | 5 | 0.389 | O=C(O)CCNC(=O)c1ccc(CN(c2ccc(C3=CCCCC3)cc2)c2nc(-c3ccccc3)cs2)cc1 | clearance [5]: 2.1 L/h/kg; Cmax [6]: 0.094 µg/mL; Tmax [7]: 1.5 h; half-life [8]: 0.617 h; bioavailability [9]: 5%
4 | 0.118 | > 50 | 5 | 0.721 | CC(C)(C)c1ccc(-c2csc(N(Cc3ccc(C(=O)NCCC(=O)O)cc3)c3ccc(C4=CCCCC4)cc3)n2)cc1 | half-life [17]: 0.5 h; clearance [18]: 2.34 L/h/kg; Tmax [19]: 1.5 h; bioavailability [20]: 2%; Cmax [21]: 0.013 µg/mL

More lines, now with the values behind:

Row | SMILES | IC50 [1] [µM] | fold change (FC) [2] | fold change (FC) [3] | IC50 [4] [µM] | also measured
5 | O=C(O)CCNC(=O)c1ccc(CN(c2ccc(SC(F)(F)F)cc2)c2nc(-c3ccc(C(F)(F)F)cc3)cs2)cc1 | 0.034 | > 50 | 5 | 0.777 | 
6 | O=C(O)CCNC(=O)c1ccc(CN(c2nc(-c3ccc(Cl)c(Cl)c3)cs2)C2CCCc3ccccc32)cc1 (configuration not stated) | 0.531 | > 50 | 5 | 1.11 | 
7 | COc1ccccc1-c1csc(N(Cc2ccc(C(=O)NCCC(=O)O)cc2)c2ccc(SC(F)(F)F)cc2)n1 | 0.42 | > 50 | 5 | > 1 | 
8 | O=C(O)CCNC(=O)c1ccc(N(Cc2ccc3c(c2)Cc2ccccc2-3)c2nc(-c3ccc(C(F)(F)F)cc3)cs2)cc1 | 0.078 | > 50 | 5 | 0.645 | Cmax [10]: 0.093 µg/mL; bioavailability [11]: 13%; Tmax [12]: 1.5 h; half-life [13]: 0.667 h; clearance [14]: 1.86 L/h/kg
9 | O=C(O)CCNC(=O)c1ccc(N(Cc2ccc3c(c2)Cc2ccccc2-3)c2nc(-c3ccc(Cl)cc3)cs2)cc1 | 0.093 | > 50 | 5 | 0.555 | IC50 [15]: 0.034 µM; IC50 [16]: 0.32 µM
10 | O=C(O)CCNC(=O)c1ccc(CN(c2ccc3c(c2)CCC3)c2nc(-c3ccc(Cl)c(Cl)c3)cs2)cc1 | 0.099 | > 50 | 5 | 0.638 | 

Source: ChEMBL document CHEMBL1138494, “Human glucagon receptor antagonists with thiazole cores. A novel series with superior pharmacokinetic properties” (J Med Chem, 2009)
